# Screening data deposited in PubChem BioAssay by The Scripps Research Institute Molecular Screening Center.
# Most compounds without a hit are left out; they make up all but 1.8% or so of the library.
# NPY-Y1 antag: NPY-Y1 (human) receptor antagonism | HEK293-CNG Y1 cells, membrane potential fluorescence; NPY at EC95, then isoproterenol | inhibition, % at 3.6 µM | actives 1% (n = 200,000);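 active means inhibition above the campaign mean inhibition of all tested compounds plus 3 SD, cut at about 20% in these data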;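 further: 0% = DMSO wells given NPY plus isoproterenol and 100% = isoproterenol alone without NPY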
# Target sequence (P25929 whole entry, looked up): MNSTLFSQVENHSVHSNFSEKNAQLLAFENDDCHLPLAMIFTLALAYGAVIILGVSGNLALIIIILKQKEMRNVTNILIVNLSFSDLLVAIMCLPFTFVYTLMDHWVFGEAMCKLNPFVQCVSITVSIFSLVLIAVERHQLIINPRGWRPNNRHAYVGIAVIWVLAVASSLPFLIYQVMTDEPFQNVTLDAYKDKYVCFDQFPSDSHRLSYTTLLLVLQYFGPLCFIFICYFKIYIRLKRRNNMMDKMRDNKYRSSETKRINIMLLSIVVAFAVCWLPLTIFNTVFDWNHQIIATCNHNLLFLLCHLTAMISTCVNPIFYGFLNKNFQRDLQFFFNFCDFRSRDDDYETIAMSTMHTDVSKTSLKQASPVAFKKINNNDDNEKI
#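 Assay system: HEK293 cells with Y1 receptor plus CNG channel | Probe or stimulus: NPY (25 nM), isoproterenol (1 µM), Ro 20-1724 (25 µM) | Timing: Compound incubation 1 h at room temperature, readout 45 min post-stimulation | Measured by: Membrane-potential fluorescent dye readout | Benchmarks: High control isoproterenol alone, low control NPY with isoproterenol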
# NPY-Y2 antag: NPY-Y2 (human) receptor antagonism; AID 793; inhibition, % at 2.7 µM; actives 0.99% (n = 140,000); P49146; NPY-Y2 expressing cells, antagonist mode; in the data active means inhibition above about 17%;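 further: 0% = vehicle with agonist challenge and 100% = reference antagonist with challenge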
# Target sequence (P49146 whole entry, looked up): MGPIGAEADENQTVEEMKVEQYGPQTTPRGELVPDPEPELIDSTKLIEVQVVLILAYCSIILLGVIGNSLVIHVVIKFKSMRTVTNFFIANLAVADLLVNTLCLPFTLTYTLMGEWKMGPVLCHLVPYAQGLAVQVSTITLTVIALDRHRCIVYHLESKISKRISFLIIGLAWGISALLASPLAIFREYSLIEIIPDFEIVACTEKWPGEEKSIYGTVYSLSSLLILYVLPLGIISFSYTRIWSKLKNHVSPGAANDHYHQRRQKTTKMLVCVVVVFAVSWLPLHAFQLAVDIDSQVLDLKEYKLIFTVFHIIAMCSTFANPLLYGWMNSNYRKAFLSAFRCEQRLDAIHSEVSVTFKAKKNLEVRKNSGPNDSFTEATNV
# NPY2 pot ag: human NPY-Y2 potentiation or agonism, primary screen; P49146; cells expressing NPY-Y2, potentiator/agonist read-out; activation, % at 3.6 µM; actives 0.45% (n = 220,000); AID 1359; in the data active means activation above about 27%;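 further: cells stimulated with NPY near EC25 plus isoproterenol at EC100; 0% = vehicle plus submaximal agonist and 100% = vehicle plus saturating agonist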
# NPY-Y1 PAM-ag: potentiators or agonists of human neuropeptide Y receptor Y1. AID 1304. NPY-Y1 expressing cells, potentiator/agonist activation. activation, % at 3.6 µM. actives 0.37% (n = 220,000); in the data active means activation above about 33%, passing the limit was not always enough;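 further: cells stimulated with NPY at EC10 then isoproterenol at EC100; 0% = low agonist plus stimulus and 100% = saturating agonist plus stimulus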
# NPY-Y2 pot conf: human NPY-Y2 potentiation or agonism, confirmation. cell-based NPY-Y2 potentiator/agonist assay. activation, % at 3.6 µM. actives 20% (n = 450). shares compounds with NPY2 pot ag. AID 1539; in the data active means activation above about 33%
# NPY-Y1 potentiator: potentiates or activates NPY-Y1, counter-screen for NPY-Y2 hits | shares compounds with NPY2 pot ag | Y1 HEK293-CNG cells, membrane potential fluorescence | activation, % at 3.6 µM | actives 20% (n = 450) | AID 1651; in the data active means activation above about 45%;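 further: cells stimulated with submaximal NPY then isoproterenol with phosphodiesterase inhibitor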
# NPY-Y1 ag 2: activates human NPY-Y1, counter-screen for NPY-Y2 potentiators. actives 37% (n = 450). activation, % at 3.6 µM. AID 1702. shares compounds with NPY2 pot ag. HEK293 Y1-CNGC, membrane potential fluorescence, agonism;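 active means activation above the mean of DMSO-only control wells plus 3 SD, cut at about 18% in these data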;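 further: cells stimulated with 1 µM isoproterenol plus the PDE inhibitor Ro 20-1724; 0% = isoproterenol with DMSO and no NPY and 100% = 40 nM NPY; Y1 agonists lower the membrane potential dye signal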
# CNGC inh: blocks CNG channel activity, counter-screen for NPY-Y2 potentiators. shares compounds with NPY2 pot ag. HEK293-CNG parental, isoproterenol cAMP, membrane potential fluorescence. inhibition, % at 3.6 µM. actives 32% (n = 450). AID 1703;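 active means inhibition above the control-well mean plus 3 SD of those wells, cut at about 22% in these data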;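 further: 0% = DMSO with isoproterenol and 100% = DMSO without isoproterenol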
# Y2 agonist ctr: NPY-Y2 agonism, counter-screen for Y2 potentiators. shares compounds with NPY2 pot ag. HEK293 Y2/CNGC cells, membrane potential fluorescence, agonist mode. activation, % at 3.6 µM. actives 56% (n = 450);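 active means activation above the mean of solvent-only control wells plus 3 SD, cut at about 10% in these data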;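 further: cells stimulated by isoproterenol with no NPY added so direct agonism is tested; 0% = DMSO with isoproterenol alone and 100% = NPY at EC100 plus isoproterenol; agonism lowers probe fluorescence through less cAMP and CNG channel opening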
# The depositor's hits bear a star; . = not tested or not shown.
SMILES,NPY-Y1 antag,NPY-Y2 antag,NPY2 pot ag,NPY-Y1 PAM-ag,NPY-Y2 pot conf,NPY-Y1 potentiator,NPY-Y1 ag 2,CNGC inh,Y2 agonist ctr
O=c1[nH]nc(Cc2ccc(Cl)cc2Cl)c2ccccc12,8.2,9.2,12.1,5.0,.,.,.,.,.
Cc1ncccc1C(=O)N1CCCC(C(=O)c2ccc3c4c(cccc24)CC3)C1 (stereo not given),-0.3,.,72.2*,-9.4,1.1,2.5,-6.9,7.5,7.8
Cc1cc(NC(=O)c2ccccc2F)n(-c2nc3ccccc3[nH]2)n1,0.8,0.7,91.1*,19.9,-0.7,-4.3,-3.3,4.6,1.3
CCN(CC)CCCNc1nc2cc(OC)c(OC)cc2c2nc(-c3cccnc3)nn12,-1.2,4.2,-18.3,-14.0,.,.,.,.,.
Nc1cc(=O)[nH]c(SCC(=O)NNC(=O)Cc2ccccc2)n1,16.1,.,9.6,3.5,.,.,.,.,.
COC(=O)CNC(=O)CN1C(=O)N(c2ccccc2)C(N(O)C(=O)Nc2ccccc2)C1(C)C (stereo not given),-0.1,1.1,-15.0,-6.3,.,.,.,.,.
Cc1c(C(C)C)c(=O)n(-c2ccc(S(=O)(=O)NCc3ccccc3)cc2)n1C,-0.7,.,35.1*,-23.1,1.6,-39.7,-27.5,-8.8,1.4
NC(=O)c1nc(-c2cccs2)nc2c1[nH]c(=O)n2-c1ccc(F)cc1,1.7,.,4.0,5.9,.,.,.,.,.
Cc1nn(C)c(C)c1CNC(=O)c1nn2c(c1Cl)NC(c1cccs1)CC2C(F)(F)F (stereo not given),-7.3,16.2,29.3*,0.7,6.1,0.1,10.9,2.5,-3.2
CCC(=O)Nc1cccc(NC(=S)NC(=O)c2ccccc2C)c1,-0.2,.,-6.5,-7.8,.,.,.,.,.
O=C(O)c1cc(-c2c[nH]c3ccccc23)nc2cc3ccccc3cc12,.,.,4.5,15.5,.,.,.,.,.
COc1ccccc1/C=N/n1c(C)nnc1-n1nc(C)cc1C,-1.7,1.0,-10.8,-21.8,.,.,.,.,.
N#C/C(=C\Nc1ccccc1O)c1nc2ccccc2o1,1.7,0.4,30.6*,14.7,24.5,36.5,28.6*,34.2*,18.3*
CC(=O)Nc1ccc(N2CC(C)(C)C2=O)cc1,-0.2,.,-5.4,15.1,.,.,.,.,.
CCc1ccc(NC(=S)N(Cc2ccc(Cl)cc2)Cc2ccc(C(=O)O)cc2)cc1,0.0,.,32.3*,0.8,8.0,19.5,16.4,14.0,5.8
O=C(/C=C/c1cn(-c2ccccc2)nc1-c1cccnc1)N1CCCC1,-1.7,.,27.8*,19.8,11.9,21.6,11.9,4.4,14.9*
Cc1ccc(NC(=O)c2cc(S(=O)(=O)Nc3ccc(C)cc3)cs2)cc1,-13.1,-4.5,43.2*,49.8,37.4*,47.3*,35.3*,41.5*,20.8*
O=C(c1ccc(CNS(=O)(=O)c2ccccc2)cc1)N1CCN(Cc2ccccc2)CC1,-7.2,2.0,27.1*,31.8,-5.4,-8.7,-14.9,0.6,-1.1
Cc1ccc(S(=O)(=O)N(CC(=O)O)Cc2ccccc2F)cc1,-1.2,5.8,4.6,-11.7,.,.,.,.,.
CC(=O)Nc1ccc(NC(=O)C(C)OC(=O)C2CCN(S(=O)(=O)c3cccs3)CC2)cc1 (stereo not given),.,.,-1.2,4.5,.,.,.,.,.
CCOc1nc(N=C(N)N)nc2c(C)cccc12,4.7,1.1,38.1*,31.4,1.4,1.8,2.1,8.0,7.7
COc1cc2c(cc1OC)-c1cc(Nc3ccccc3)nc(=O)n1CC2,.,.,-53.5,-21.6,.,.,.,.,.
CCNc1ccc(C(=O)NN=C2CCCC2)cc1[N+](=O)[O-],-0.3,.,-0.7,0.7,.,.,.,.,.
Cc1sc(-c2ccccn2)nc1OC(=O)c1ccc(F)cc1F,-4.0,.,36.8*,26.4,7.2,11.3,14.2,-2.6,18.4*
Cc1ccc(-c2csc(Nc3ccc(C(=O)O)cc3)[n+]2Cc2ccccc2)cc1,-4.4,.,12.0,8.1,.,.,.,.,.
SMILES,NPY-Y1 antag,NPY-Y2 antag,NPY2 pot ag,NPY-Y1 PAM-ag,NPY-Y2 pot conf,NPY-Y1 potentiator,NPY-Y1 ag 2,CNGC inh,Y2 agonist ctr
CC1CCCCC1NS(=O)(=O)c1ccc(S(=O)(=O)NCc2ccncc2)cc1 (stereo not given),-12.8,-2.8,37.4*,-3.4,7.2,-23.7,-13.4,1.3,-0.3
Cc1sc(-c2ccccn2)nc1OC(=O)c1ccc(Cl)c(Cl)c1,5.4,5.3,3.2,-1.6,.,.,.,.,.
O=C(COC(=O)CCSc1ccccc1)NCc1ccc(F)cc1,5.3,.,-16.9,-7.2,.,.,.,.,.
Cc1ccc(Nc2nc(N/N=C/c3c[nH]c4ccccc34)nc(N3CCOCC3)n2)cc1,-6.0,-2.5,27.2*,30.6,40.8*,58.6*,32.9*,42.5*,44.4*
Cc1cc2c(cc1C)N(C(=O)CSC1=NCCS1)C(C)(C)c1ssc(=S)c1-2,-9.5,-4.6,41.6*,28.2,22.8,28.9,23.7*,11.4,29.4*
CN(C)S(=O)(=O)Oc1cccc(C(=O)Nc2ccc(Cl)cc2)c1,-8.9,1.7,48.1*,40.2,-3.9,-36.4,-21.4,-11.6,-7.0
Cc1ccc(C(=O)n2nc(-n3cccc3)c3c(C)cc(C)nc32)cc1,-4.8,.,57.3*,28.8,16.7,28.5,23.5*,2.6,17.9*
COCCOC(=O)C(CC(=O)O)NCc1ccco1 (stereo not given),.,.,47.8*,14.7,-0.2,-3.1,2.0,11.8,15.2*
COC(=O)Cc1[nH]c(=S)[nH]c1C(=O)OC,.,.,-11.4,3.0,.,.,.,.,.
COC(=O)/C(=C/c1cn(C(C)=O)c2ccccc12)[N+](=O)[O-],.,.,60.5*,34.9,18.0,31.6,24.6*,20.1,17.6*
O=C(Nc1ccccc1)Nc1ncc([N+](=O)[O-])s1,3.4,.,30.8*,20.9,12.9,-12.0,-10.6,8.3,-2.7
COC(=O)/C(=C\Nc1cccc(Cl)c1C)c1ncc(C(F)(F)F)cc1Cl,7.3,4.1,57.5*,3.0,-11.0,-16.1,-21.7,-19.8,-14.2
O=C(O)CC(NC(=O)C12CC3CC(CC(C3)C1)C2)c1ccc(OC2CCCC2)cc1 (stereo not given),5.2,.,-9.7,-8.9,.,.,.,.,.
N#C/C(=N\Nc1cccc(C(F)(F)F)c1)C(=O)c1ccsc1,.,.,50.5*,-22.7,-13.1,-54.5,-27.8,-12.1,2.2
CCN(CC)c1cc(C)c2cc(NC(=O)c3cccs3)ccc2n1,-3.7,.,28.4*,35.3,32.5,52.9*,34.7*,45.1*,34.5*
Clc1ccc2[nH]c3c(c2c1)CCc1cn[nH]c1-3,-13.0,-3.7,46.1*,41.3,33.5*,45.0*,34.3*,35.4*,25.1*
COc1ccc(CNC(=O)NC(C)(C)c2cccc(C(C)(C)NC(=O)NCc3ccc(OC)cc3)c2)cc1,1.4,4.1,-3.8,0.1,.,.,.,.,.
COc1nc(/C=C/N(C)C)c([N+](=O)[O-])c(OC)n1,.,.,101.8*,28.3,-0.6,-3.3,-6.4,-17.9,-9.6
